Publication PMC2802833 (Journal of Alzheimer's disease : JAD, 2009)
Strand notation (5' to 3'): a small letter for the sugar, then the base; units joined by * are phosphorothioate-linked, units joined directly phosphodiester-linked; [ ] holds rarer units or linkages, { } end groups; capitals alone tell only the bases. d = 2'-deoxy (DNA)

What was measured:
[1] = tested on: primary mouse BMEC monolayers; assay: Transport; assay type: cell-based; conditions: 1 μg/mL unlabeled Aβ42 added to abluminal chamber; n = 13-15/group
Outline: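 Primary mouse brain endothelial cells were isolated by enzyme digestion and Percoll gradient. They were seeded at 4 × 10^4 cells/insert on fibronectin/collagen IV-coated 0.33 cm2, 0.4 μm polyester Transwells and grown to confluence (~3 days) in DMEM/F-12 with 20% plasma-derived serum, bFGF and 500 nM hydrocortisone. Assays ran in HEPES buffer pH 7.4 with 1% BSA. Radio-iodinated Aβ42 (1 × 10^6 cpm/mL) was placed in the loading chamber, with or without unlabelled Aβ42 (1 μg/mL). TCA-precipitable counts were used to give clearance and membrane-corrected permeability (cm/min).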

[2] = In vivo brain-to-blood efflux rate of i.c.v. P-Olg; parameters: species or system mouse; conditions: after i.c.v. injection, 5 × 10^3 cpm/μl, 2-20 min; n = 2-3 mice/time point
Outline: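 Oligonucleotide was kinase-labelled, ethanol-precipitated, stored at −70°C and used within 48 h. After i.c.v. injection into anaesthetised mice, animals were decapitated at 2, 5, 10 or 20 min and brain radioactivity counted. The t = 0 level came from urethane-overdosed mice. Log % injected dose was plotted against time, and the slope (efflux rate) was obtained by linear regression. n = 2–3 mice/time point.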

[3] = Saturability of brain uptake for cocktail ODNs; assay type: in vivo; conditions: 10 μg/mouse unlabeled PS-ODN i.v., brain/serum ratio at 30 min; n = 8-9/group
Outline: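 Labelled 19mer or 23mer (5 × 10^5 cpm/200 μl lactated Ringer's–1% BSA) was given i.v. with or without 10 μg/mouse of the corresponding unlabelled phosphorothioate oligonucleotide. Brain and serum were collected 30 min after injection. Results were expressed as brain/serum ratios.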

[4] = tested on: LRP-1; assay: Immunohistochemistry of LRP-1 in isolated mouse brain microvessels; assay type: cell-based; conditions: isolated MBMs, 10 μg/mL, 24 h; buffer = 100%; n = 5-6 slides/group
Outline: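 Cerebral cortices from 10–12 adult male CD-1 mice, meninges removed, were homogenised in cold HEPES/dextran stock buffer. Microvessels were isolated by nylon-mesh filtration and dextran centrifugation, then kept in incubation buffer pH 7.4. They were exposed to buffer, random antisense or antisense cocktail (10 μg/mL) for 24 h. Vessels were heat-fixed, fixed in 3.7% formaldehyde and Triton-permeabilised, then stained overnight at 4°C with anti-LRP-1 antibody (10 μg/mL). Mean fluorescence was measured from 5–6 […]/group.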

[5] = target: LRP-1 (Mus musculus, UniProt Q91ZX7); assay: Inhibition by RAP of brain-to-blood efflux of i.c.v. I-Aβ42; assay type: in vivo; conditions: n = 9/group
Sequence of LRP-1 (Mus musculus, UniProt Q91ZX7) (Q91ZX7 20-4545): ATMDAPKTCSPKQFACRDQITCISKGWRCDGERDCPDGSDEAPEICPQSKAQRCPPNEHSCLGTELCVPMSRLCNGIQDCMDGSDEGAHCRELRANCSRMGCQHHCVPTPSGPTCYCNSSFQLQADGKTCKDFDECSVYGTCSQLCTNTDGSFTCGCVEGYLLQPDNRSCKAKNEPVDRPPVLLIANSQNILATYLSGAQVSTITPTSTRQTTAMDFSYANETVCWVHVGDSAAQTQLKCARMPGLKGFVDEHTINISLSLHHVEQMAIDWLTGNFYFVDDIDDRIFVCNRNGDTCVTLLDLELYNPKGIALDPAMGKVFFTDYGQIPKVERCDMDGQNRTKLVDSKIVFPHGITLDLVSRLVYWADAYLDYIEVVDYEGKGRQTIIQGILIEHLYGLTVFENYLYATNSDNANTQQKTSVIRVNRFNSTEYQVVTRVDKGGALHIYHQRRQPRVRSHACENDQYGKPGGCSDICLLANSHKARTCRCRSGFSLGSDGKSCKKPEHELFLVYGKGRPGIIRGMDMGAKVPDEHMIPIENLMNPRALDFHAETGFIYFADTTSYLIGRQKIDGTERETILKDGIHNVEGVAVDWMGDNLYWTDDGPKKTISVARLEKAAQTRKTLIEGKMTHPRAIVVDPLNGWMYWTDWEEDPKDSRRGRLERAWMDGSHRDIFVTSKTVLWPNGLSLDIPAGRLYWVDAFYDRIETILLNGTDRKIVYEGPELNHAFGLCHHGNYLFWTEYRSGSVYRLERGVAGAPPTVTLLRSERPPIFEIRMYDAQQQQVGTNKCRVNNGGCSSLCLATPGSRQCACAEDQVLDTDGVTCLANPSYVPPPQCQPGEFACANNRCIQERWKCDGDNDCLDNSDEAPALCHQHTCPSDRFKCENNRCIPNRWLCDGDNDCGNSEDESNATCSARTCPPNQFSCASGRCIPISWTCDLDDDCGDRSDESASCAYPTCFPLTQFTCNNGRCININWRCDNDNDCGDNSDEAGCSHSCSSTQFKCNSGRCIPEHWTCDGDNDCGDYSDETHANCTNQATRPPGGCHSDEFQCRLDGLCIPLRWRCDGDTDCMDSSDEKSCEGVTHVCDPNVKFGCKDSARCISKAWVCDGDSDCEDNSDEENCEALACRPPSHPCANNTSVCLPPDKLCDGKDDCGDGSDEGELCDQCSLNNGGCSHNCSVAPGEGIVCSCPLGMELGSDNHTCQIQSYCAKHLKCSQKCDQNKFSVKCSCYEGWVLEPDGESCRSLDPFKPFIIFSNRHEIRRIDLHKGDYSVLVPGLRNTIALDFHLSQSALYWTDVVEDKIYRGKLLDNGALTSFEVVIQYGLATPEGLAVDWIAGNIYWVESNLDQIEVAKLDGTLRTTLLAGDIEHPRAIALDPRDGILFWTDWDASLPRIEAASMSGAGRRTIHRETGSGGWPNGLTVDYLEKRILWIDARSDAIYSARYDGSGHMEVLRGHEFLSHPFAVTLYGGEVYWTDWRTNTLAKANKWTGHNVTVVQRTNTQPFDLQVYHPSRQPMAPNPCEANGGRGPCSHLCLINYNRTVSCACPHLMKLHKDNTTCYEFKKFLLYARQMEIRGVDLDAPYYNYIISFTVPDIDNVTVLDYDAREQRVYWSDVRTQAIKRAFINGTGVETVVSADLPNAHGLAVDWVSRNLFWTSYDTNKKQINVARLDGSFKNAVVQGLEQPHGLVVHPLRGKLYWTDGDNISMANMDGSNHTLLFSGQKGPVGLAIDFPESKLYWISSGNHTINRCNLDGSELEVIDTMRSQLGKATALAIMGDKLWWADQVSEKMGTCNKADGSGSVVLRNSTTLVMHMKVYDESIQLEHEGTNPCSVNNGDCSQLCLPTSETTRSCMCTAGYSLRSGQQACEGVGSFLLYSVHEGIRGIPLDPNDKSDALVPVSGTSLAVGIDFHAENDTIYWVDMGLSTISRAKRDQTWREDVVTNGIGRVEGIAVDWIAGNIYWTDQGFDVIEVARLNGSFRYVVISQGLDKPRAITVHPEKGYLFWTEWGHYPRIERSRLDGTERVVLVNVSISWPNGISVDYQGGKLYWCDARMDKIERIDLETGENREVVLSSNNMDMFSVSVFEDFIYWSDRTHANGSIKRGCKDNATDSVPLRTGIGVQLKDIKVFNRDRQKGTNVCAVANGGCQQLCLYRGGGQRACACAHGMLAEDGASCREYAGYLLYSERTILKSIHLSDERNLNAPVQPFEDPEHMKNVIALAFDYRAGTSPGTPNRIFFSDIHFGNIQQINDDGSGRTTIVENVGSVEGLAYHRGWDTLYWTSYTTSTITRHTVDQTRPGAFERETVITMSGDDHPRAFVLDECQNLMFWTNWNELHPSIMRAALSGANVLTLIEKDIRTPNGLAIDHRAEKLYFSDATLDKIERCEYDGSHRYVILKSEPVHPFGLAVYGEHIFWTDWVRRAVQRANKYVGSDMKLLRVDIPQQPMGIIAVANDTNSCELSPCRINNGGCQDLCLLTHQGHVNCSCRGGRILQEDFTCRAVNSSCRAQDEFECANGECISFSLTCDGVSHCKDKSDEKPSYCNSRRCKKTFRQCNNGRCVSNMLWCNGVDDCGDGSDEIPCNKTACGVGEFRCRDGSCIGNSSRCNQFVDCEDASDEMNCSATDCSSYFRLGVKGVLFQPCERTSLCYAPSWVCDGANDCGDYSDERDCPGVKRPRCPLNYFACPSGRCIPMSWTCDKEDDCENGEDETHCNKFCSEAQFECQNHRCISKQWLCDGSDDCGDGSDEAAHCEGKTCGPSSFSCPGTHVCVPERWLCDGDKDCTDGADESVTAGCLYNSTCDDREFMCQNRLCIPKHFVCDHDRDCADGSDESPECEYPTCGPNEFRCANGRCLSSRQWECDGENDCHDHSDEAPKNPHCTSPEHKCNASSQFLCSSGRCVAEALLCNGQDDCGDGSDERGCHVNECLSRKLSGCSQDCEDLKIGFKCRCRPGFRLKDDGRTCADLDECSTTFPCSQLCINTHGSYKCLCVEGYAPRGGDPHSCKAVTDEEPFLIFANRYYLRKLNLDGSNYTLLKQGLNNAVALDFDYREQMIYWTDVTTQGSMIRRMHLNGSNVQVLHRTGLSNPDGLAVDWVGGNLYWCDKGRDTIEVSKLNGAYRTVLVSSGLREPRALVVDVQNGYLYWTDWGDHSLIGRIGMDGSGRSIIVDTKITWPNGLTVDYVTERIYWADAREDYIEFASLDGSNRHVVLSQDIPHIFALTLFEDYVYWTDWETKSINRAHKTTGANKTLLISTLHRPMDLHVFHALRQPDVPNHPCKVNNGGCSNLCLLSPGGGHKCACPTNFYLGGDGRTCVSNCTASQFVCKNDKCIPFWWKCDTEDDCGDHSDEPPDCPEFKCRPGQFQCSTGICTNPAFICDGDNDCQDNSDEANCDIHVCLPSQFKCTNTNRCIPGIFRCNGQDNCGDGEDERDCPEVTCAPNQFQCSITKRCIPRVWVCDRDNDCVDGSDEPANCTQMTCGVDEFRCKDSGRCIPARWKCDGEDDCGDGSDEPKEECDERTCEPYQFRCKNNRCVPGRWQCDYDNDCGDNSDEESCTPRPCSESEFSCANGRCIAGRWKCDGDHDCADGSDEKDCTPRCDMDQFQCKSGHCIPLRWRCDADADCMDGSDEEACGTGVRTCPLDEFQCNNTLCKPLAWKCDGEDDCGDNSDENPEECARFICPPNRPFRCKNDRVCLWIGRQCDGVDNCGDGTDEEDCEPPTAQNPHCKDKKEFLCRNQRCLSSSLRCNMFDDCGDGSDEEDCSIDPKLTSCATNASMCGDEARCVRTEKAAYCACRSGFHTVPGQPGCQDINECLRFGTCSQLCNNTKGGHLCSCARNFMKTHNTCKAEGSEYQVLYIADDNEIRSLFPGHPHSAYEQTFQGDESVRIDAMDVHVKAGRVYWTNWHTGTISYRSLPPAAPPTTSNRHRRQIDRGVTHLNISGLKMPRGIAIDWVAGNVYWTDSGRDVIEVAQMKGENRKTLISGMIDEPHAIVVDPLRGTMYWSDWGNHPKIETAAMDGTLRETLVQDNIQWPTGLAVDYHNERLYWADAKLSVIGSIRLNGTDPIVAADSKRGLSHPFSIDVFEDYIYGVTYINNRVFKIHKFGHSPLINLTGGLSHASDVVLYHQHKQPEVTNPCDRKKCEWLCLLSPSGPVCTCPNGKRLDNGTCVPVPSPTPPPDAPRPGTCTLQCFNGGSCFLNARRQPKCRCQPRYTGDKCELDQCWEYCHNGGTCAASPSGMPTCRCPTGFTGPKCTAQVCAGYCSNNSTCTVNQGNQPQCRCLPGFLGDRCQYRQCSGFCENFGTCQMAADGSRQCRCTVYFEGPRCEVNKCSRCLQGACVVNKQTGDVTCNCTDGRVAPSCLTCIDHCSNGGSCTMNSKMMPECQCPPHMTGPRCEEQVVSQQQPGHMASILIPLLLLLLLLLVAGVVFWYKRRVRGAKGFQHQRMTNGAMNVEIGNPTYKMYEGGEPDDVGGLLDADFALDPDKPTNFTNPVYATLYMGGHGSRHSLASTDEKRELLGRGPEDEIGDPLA

Row | Substance | half-time clearance from brain [2] | brain uptake on co-administration of unlabeled PS-ODN (saturability) [3] | also measured
1 | Aβ42: 42 amino acid murine Aβ (Bachem), unlabeled, used as competitor of I-Aβ42 transport |  |  | abluminal-to-luminal transport of I-Aβ42 (saturability) [1]: significantly (p < 0.01) inhibited
2 | P-19mer: 19mer (Anti-LRP1) phosphorothioate ODN 5′-(_P=S)TGATTTGGTCTCTGCAGGC-3′, directed at an LRP-1 coding region (nt 559–541) (antisense dT*dG*dA*dT*dT*dT*dG*dG*dT*dC*dT*dC*dT*dG*dC*dA*dG*dG*dC) | 231.5 min | not significantly decreased | 
3 | P-23mer: 23mer (Anti-LRP1) phosphorothioate ODN 5′-(_P=S)GTGTGGGCCGATGCAAACAGCAG-3′, designed to bind the translation start site (nt 442–418) (antisense dG*dT*dG*dT*dG*dG*dG*dC*dC*dG*dA*dT*dG*dC*dA*dA*dA*dC*dA*dG*dC*dA*dG) | 47.8 min | significantly decreased | 
4 | random antisense: 21mer (Random) control PS-ODN 5′-(_P=S)GAGAAGGTTGTGTGATCTTCA, no sequence homology with any mouse genes (antisense dG*dA*dG*dA*dA*dG*dG*dT*dT*dG*dT*dG*dT*dG*dA*dT*dC*dT*dT*dC*dA) |  |  | mean fluorescent intensity (LRP-1 immunofluorescence) [4]: 111.14%
5 | receptor-associated protein [RAP] |  |  | brain-to-blood efflux of i.c.v. administered I-Aβ42 [5]: inhibits
